Assays:
Assay type in all cases: functional
Escherichia coli [1] = test: Antibacterial activity against Escherichia coli ATCC 25922 after 24 hrs
Outline: (§1)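 Broth microdilution. Mid-log bacteria in MHB at a final (0.5−1) × 10^5 CFU/mL were mixed with equal volumes of peptide serially diluted in 0.2% BSA. Plates were incubated 24 h at 37 °C and read at A492. MIC is the lowest concentration inhibiting 95% of growth. Each test was repeated at least 3 times.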

Escherichia coli [2] = test: Antibacterial activity against Escherichia coli 1005 after 24 hrs; outline: as §1
Salmonella typhimurium [3] = test: Antibacterial activity against Salmonella typhimurium ATCC 14028 after 24 hrs; settings: Salmonella enterica subsp. enterica serovar Typhimurium; outline: as §1
[4] = system: Salmonella enterica subsp. enterica serovar Pullorum; test: Antibacterial activity against Salmonella pullorum ATCC 7913 after 24 hrs; outline: as §1
Staphylococcus aureus [5] = test: Antibacterial activity against Staphylococcus aureus ATCC 29213 after 24 hrs
Outline: (§2)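 Modified NCCLS broth microdilution. Mid-log bacteria at (0.5−1) × 10^5 CFU/mL in MHB were mixed 1:1 with peptide serially diluted in 0.2% BSA and incubated 24 h at 37 °C. Absorbance was read at 492 nm; MIC is the lowest concentration inhibiting 95% of growth. At least 3 repeats.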

Staphylococcus aureus [6] = test: Antibacterial activity against methicillin-resistant Staphylococcus aureus ATCC 4330 after 24 hrs; outline: as §2
[7] = system: Staphylococcus epidermidis; test: Antibacterial activity against Staphylococcus epidermidis ATCC 12228 after 24 hrs; outline: as §1
Staphylococcus aureus [8] = test: Antibacterial activity against Staphylococcus aureus ATCC 25923 after 24 hrs; outline: as §2
Escherichia coli [9] = test: Bactericidal activity against Escherichia coli ATCC 25922
Outline: (§3)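 Wells from the 24 h, 37 °C MHB microdilution plates (bacteria at a final (0.5−1) × 10^5 CFU/mL; peptide diluted in 0.2% BSA) were plated on agar and incubated overnight. MBC is the lowest concentration killing >99.9% of cells. Each test was reproduced at least 3 times.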

Escherichia coli [10] = test: Bactericidal activity against Escherichia coli 1005; outline: as §3
Salmonella typhimurium [11] = test: Bactericidal activity against Salmonella typhimurium ATCC 14028; settings: Salmonella enterica subsp. enterica serovar Typhimurium; outline: as §3
[12] = system: Salmonella enterica subsp. enterica serovar Pullorum; test: Bactericidal activity against Salmonella pullorum ATCC 7913; outline: as §3
Staphylococcus aureus [13] = test: Bactericidal activity against Staphylococcus aureus ATCC 29213; outline: as §3
Staphylococcus aureus [14] = test: Bactericidal activity against methicillin-resistant Staphylococcus aureus ATCC 4330
Outline: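 Bacteria at (0.5−1) × 10^5 CFU/mL in MHB were exposed to serially diluted peptide (0.2% BSA) for 24 h at 37 °C, then 50 μL aliquots were plated on agar overnight. MBC is the lowest concentration killing >99.9% of cells. At least 3 repeats.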

[15] = system: Staphylococcus epidermidis; test: Bactericidal activity against Staphylococcus epidermidis ATCC 12228; outline: as §3
Staphylococcus aureus [16] = test: Bactericidal activity against Staphylococcus aureus ATCC 25923; outline: as §3
Escherichia coli [17] = test: Antibacterial activity against Escherichia coli ATCC 25922 after 18 hrs in presence of NaCl by broth dilution method
Escherichia coli [18] = test: Antibacterial activity against Escherichia coli ATCC 25922 after 18 hrs in presence of KCl by broth dilution method
Escherichia coli [19] = test: Antibacterial activity against Escherichia coli ATCC 25922 after 18 hrs in presence of NH4Cl by broth dilution method
Escherichia coli [20] = test: Antibacterial activity against Escherichia coli ATCC 25922 after 18 hrs in presence of MgCl2 by broth dilution method
Escherichia coli [21] = test: Antibacterial activity against Escherichia coli ATCC 25922 after 18 hrs in presence of CaCl2 by broth dilution method
Escherichia coli [22] = test: Antibacterial activity against Escherichia coli ATCC 25922 after 18 hrs in presence of ZnCl2 by broth dilution method
Escherichia coli [23] = test: Antibacterial activity against Escherichia coli ATCC 25922 after 18 hrs in presence of FeCl3 by broth dilution method
Escherichia coli [24] = test: Antibacterial activity against Escherichia coli ATCC 25922 after 18 hrs in presence of 12.5% human heat-inactivated serum by broth dilution method
Escherichia coli [25] = test: Antibacterial activity against Escherichia coli ATCC 25922 after 18 hrs in presence of 25% human heat-inactivated serum by broth dilution method
Escherichia coli [26] = test: Antibacterial activity against Escherichia coli ATCC 25922 after 18 hrs in presence of 50% human heat-inactivated serum by broth dilution method

GENTAMICIN
MIC95 (Escherichia coli [1]): 1 µM | MIC95 (Escherichia coli [2]): 0.5 µM | MIC95 (Salmonella typhimurium [3]): 2 µM | MIC95 [4]: 1 µM | MIC95 (Staphylococcus aureus [5]): 1 µM | MIC95 (Staphylococcus aureus [6]): 8 µM | MIC95 [7]: 0.5 µM | MIC95 (Staphylococcus aureus [8]): 1 µM | MBC99.9 (Escherichia coli [9]): 2 µM | MBC99.9 (Escherichia coli [10]): 1 µM | MBC99.9 (Salmonella typhimurium [11]): 4 µM | MBC99.9 [12]: 2 µM | MBC99.9 (Staphylococcus aureus [13]): 1 µM | MBC99.9 (Staphylococcus aureus [14]): 8 µM | MBC99.9 [15]: 1 µM | MBC99.9 (Staphylococcus aureus [16]): 1 µM | MIC (Escherichia coli [17]): 2 µM | MIC (Escherichia coli [18]): 1 µM | MIC (Escherichia coli [19]): 2 µM | MIC (Escherichia coli [20]): 1 µM | MIC (Escherichia coli [21]): 1 µM | MIC (Escherichia coli [22]): 2 µM | MIC (Escherichia coli [23]): 1 µM | MIC (Escherichia coli [24]): 1 µM | MIC (Escherichia coli [25]): 1 µM | MIC (Escherichia coli [26]): 2 µM
